Measured values from ChEMBL document CHEMBL1138411, “Design, synthesis, and biological evaluation of 1,3-dioxoisoindoline-5-carboxamide derivatives as T-type calcium channel blockers” (Bioorg Med Chem Lett, 2007).

What was measured:
[1] = target: Voltage-dependent T-type calcium channel subunit alpha-1G (Homo sapiens, UniProt O43497); assay: Inhibition of T-type calcium channel Cav3.1 expressed in HEK293 cells co-expressing alpha1G subunit and Kir2.1 potassium channel by patch-clamp assay; format: cell-based
Voltage-dependent T-type calcium channel subunit alpha-1G, sequence (O43497 whole entry): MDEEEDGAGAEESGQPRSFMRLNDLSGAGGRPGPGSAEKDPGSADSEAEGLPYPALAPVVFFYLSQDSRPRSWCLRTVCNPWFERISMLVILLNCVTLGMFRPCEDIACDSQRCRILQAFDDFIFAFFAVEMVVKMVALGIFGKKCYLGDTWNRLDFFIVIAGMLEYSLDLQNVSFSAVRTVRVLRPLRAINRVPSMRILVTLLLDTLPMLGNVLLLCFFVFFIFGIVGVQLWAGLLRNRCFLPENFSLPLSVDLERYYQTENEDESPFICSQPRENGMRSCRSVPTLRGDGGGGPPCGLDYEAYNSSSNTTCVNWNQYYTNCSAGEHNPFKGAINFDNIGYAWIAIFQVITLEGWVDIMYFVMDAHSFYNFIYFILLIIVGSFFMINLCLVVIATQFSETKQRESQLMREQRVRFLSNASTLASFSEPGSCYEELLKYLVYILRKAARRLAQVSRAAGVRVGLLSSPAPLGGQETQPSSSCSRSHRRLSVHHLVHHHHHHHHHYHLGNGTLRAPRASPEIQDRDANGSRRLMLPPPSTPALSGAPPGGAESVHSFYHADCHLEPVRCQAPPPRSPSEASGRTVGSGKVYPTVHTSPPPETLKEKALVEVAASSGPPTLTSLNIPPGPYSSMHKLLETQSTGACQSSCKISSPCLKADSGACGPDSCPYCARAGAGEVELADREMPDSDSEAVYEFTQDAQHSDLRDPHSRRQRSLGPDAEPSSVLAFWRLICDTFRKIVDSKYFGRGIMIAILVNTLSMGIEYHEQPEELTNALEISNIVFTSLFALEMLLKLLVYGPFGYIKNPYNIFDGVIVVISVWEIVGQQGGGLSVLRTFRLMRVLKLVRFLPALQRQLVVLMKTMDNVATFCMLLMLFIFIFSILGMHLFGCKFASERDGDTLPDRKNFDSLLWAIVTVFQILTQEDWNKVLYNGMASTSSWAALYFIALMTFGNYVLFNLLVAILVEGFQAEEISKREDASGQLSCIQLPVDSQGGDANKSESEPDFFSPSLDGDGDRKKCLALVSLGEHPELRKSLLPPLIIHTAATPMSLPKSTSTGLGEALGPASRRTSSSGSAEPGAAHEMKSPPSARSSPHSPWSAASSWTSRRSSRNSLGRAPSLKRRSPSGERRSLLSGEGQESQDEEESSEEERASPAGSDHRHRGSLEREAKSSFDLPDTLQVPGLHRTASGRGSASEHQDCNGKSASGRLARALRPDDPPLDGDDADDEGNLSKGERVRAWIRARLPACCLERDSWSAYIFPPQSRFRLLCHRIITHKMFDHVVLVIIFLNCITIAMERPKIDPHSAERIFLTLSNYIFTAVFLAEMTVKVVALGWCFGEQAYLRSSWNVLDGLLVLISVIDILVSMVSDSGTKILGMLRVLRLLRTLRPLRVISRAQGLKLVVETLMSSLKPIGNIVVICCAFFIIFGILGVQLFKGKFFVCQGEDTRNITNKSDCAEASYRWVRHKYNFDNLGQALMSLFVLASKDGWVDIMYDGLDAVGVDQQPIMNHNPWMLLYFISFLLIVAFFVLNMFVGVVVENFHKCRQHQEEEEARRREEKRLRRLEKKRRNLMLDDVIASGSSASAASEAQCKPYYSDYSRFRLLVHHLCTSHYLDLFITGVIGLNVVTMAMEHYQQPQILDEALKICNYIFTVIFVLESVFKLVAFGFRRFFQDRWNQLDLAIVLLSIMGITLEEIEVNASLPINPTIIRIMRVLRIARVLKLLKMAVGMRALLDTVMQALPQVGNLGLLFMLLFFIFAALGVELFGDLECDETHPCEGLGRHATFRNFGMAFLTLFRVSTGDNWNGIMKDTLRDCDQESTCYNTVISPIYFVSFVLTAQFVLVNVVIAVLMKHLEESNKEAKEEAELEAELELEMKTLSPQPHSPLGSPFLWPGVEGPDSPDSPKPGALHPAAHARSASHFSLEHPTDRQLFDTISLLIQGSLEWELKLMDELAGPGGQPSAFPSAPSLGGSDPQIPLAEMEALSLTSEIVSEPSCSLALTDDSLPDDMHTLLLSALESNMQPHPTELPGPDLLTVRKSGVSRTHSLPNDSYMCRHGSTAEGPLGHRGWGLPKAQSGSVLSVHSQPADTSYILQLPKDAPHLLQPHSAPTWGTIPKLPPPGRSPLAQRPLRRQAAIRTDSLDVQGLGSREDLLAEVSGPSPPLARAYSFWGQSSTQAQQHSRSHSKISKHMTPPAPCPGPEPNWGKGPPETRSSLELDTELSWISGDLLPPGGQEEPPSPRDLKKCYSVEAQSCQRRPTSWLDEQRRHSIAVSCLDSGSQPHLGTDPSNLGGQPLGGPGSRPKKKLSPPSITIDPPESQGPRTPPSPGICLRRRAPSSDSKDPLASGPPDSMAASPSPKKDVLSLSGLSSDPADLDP
Outline: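 Cells were HEK293 stably co-expressing Cav3.1 (α1G) and Kir2.1. Single-cell patch-clamp recording measured % inhibition of Ca2+ current at set compound concentrations, giving IC50 values. This was a secondary screen of compounds selected from a primary FDSS6000 fluorescence high-throughput assay.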

[2] = Inhibition of N-type calcium channel activity; design: species or system Homo sapiens
[3] = Cytotoxicity against HEK293 cells by MTT assay; format: cell-based; details: human
Outline: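 MTT viability read-out. Negative control was 0.1% DMSO and positive control was H2O2.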

Homo sapiens = species on record: Homo sapiens; assay: Selectivity index, ratio of IC50 for N-type calcium channel to IC50 for T-type calcium channel Cav3.1

| SMILES | IC50 [1] [µM] | also measured |
| --- | --- | --- |
| O=C(NCCN1CCCCC1)c1ccc2c(c1)C(=O)N(Cc1ccccc1F)C2=O | 14.9 |  |
| O=C(NCCN1CCCCC1)c1ccc2c(c1)C(=O)N(Cc1ccccc1Cl)C2=O | 5.82 |  |
| COc1cccc(CN2C(=O)c3ccc(C(=O)NCCN4CCCCC4)cc3C2=O)c1 | 14.1 |  |
| O=C(NCCN1CCCCC1)c1ccc2c(c1)C(=O)N(Cc1ccc(F)cc1)C2=O | 8.88 |  |
| Cc1ccc(CN2C(=O)c3ccc(C(=O)NCCCN4CCCCC4C)cc3C2=O)cc1 (stereo unspecified) | 3.53 |  |
| O=C(NCCN1CCCCC1)c1ccc2c(c1)C(=O)N(Cc1ccccc1)C2=O | 22.8 |  |
| O=C(NCCN1CCCCC1)c1ccc2c(c1)C(=O)N(Cc1ccc(Cl)cc1)C2=O |  | IC50 [2]: 33.4 µM; CC50 [3]: > 100 µM; Ratio IC50 (Homo sapiens): 35 |
| COc1ccc(CN2C(=O)c3ccc(C(=O)NCCN4CCCCC4)cc3C2=O)cc1 | 5.25 |  |
| O=C(NCCN1CCCCC1)c1ccc2c(c1)C(=O)N(Cc1cccc(Cl)c1)C2=O | 4.09 |  |
| O=C(NCCCN1CCCC1)c1ccc2c(c1)C(=O)N(Cc1ccc(Cl)cc1)C2=O | 1.62 |  |
| Cc1ccc(CN2C(=O)c3ccc(C(=O)NCCN4CCCCC4)cc3C2=O)cc1 | 5.82 |  |
| CC1CCCCN1CCCNC(=O)c1ccc2c(c1)C(=O)N(Cc1ccc(Cl)cc1)C2=O (stereo unspecified) |  | IC50 [2]: 54.7 µM; CC50 [3]: > 100 µM; Ratio IC50 (Homo sapiens): 59 |
